Experimental data from different studies.
Target: 5-hydroxytryptamine receptor 3A (HTR3A, Homo sapiens, UniProt P46098)
Tested at: 10 µM
Residues used in one study (P46098 24-478): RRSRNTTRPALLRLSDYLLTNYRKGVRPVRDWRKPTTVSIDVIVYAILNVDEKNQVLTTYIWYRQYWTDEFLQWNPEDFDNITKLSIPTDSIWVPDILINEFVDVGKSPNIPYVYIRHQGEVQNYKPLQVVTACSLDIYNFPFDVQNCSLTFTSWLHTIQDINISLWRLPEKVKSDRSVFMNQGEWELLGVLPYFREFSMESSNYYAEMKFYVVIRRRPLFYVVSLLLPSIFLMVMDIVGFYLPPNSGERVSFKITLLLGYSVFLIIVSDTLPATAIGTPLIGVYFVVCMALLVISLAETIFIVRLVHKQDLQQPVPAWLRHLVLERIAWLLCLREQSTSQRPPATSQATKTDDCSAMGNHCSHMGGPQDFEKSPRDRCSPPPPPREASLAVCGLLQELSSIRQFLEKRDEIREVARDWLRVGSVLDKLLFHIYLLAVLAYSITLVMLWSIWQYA

| Structure (SMILES) | effect on | technique | inhibition |
| --- | --- | --- | --- |
| CCN(CC)c1ccc(C2Nc3ccc(C(=O)c4ccccc4)cc3NC3=C2C(=O)CC(C)(C)C3)cc1 (stereo not shown) | ligand displacement | radioligand | -5% |
| N#Cc1cc(Cn2c(N3CCCC3)nc3ccccc32)ccc1F | cell-free assay | – | -12.4% |
| CC[C@H](CC(=O)O)n1c(=O)c2ncccc2n(Cc2cn(C)c3cc(C)cc(C)c23)c1=O | cell-free assay | – | 0.31% |
| O=C(c1ccc(Cl)cc1)N(Cc1ccccc1)C1CCCCC1 | ligand displacement | radioligand | 1.9% |
| COc1cc(N[C@@H]2CCCC[C@]2(O)C(F)(F)F)ccc1F | cell-free assay | – | 11.6% |
| O=C1N=C(N2CCCCN2)S/C1=C\c1ccc(F)cc1O | ligand displacement | radioligand | 17% |
| COc1cc(NC(C)=O)c(Cl)cc1C(=O)Nc1nccs1 | ligand displacement | radioligand | 15.9% |
| O=C(NC1C2CCN(CC2)C1Cc1cccnc1)c1cc2ccccc2o1 (stereo not shown) | ligand displacement | radioligand | 25% |
| CCCNc1nc2ccccc2n1Cc1ccc(Cl)cc1 | cell-free assay | – | -1.96% |
| COc1cc2c3c(c1OC)-c1cc4c(cc1CC3N(CC1CC1)CC2c1ccccc1)OCO4 (stereo not shown) | ligand displacement | radioligand | -13.3% |
